Data set [1] deals with Rattus norvegicus. The data set is described as follows: Iron scavenging activity in 59Fe-ferritin-loaded rat assessed as iron mobilization level at 450 umol/kg, po dosed 1 hr after 59Fe-ferritin injection and measured 24 hrs after 59Fe-ferritin injection by gamma counting method relative to control. In kind it is functional. The procedure, abridged: (§1)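 Male SD rats, 300 g, fasted overnight, given about 1 μC 59Fe-ferritin i.v. under isoflurane. Chelator gavaged 1 h later, then rats housed in metabolic cages; food returned 1 h after dosing. Killed 24 h after 59Fe-ferritin. Urine, faeces, liver and gut gamma-counted. 8 rats per condition.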

The test system of data set [2] is Rattus norvegicus. Briefly: Iron scavenging activity in 59Fe-ferritin-loaded rat assessed as iron mobilization level at 150 to 450 umol/kg, po dosed 1 hr after 59Fe-ferritin injection and measured 24 hrs after 59Fe-ferritin injection by gamma counting method relative to control. In kind it is functional, organism-based. The procedure, abridged: as §1
The nature of data set [3]: Metal chelating activity assessed as iron chelation. The procedure, abridged:
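Automated spectrophotometric titration at ca. 40 µM iron complex, 50 mm path. pH raised in 0.1-unit steps with 0.1 M KOH, 3 min equilibration per step, up to pH 12.0. Competition with metal hydrolysis species; spectra fitted over 400-700 nm using literature hydrolysis constants to give stability constants.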

Data set [4] is described as follows: Drug uptake in rat bile treated with 150 umol/kg, po (R) -3,4-Dihydroxy-1-(1 -hydroxy-3-phenylpropan-2-yl)-2-methyl- pyridin-1-ium Chloride assessed as compound formation by LC/TOF/MS/MS analysis. In kind it is ADME, organism-based. Conditions: in vivo. The procedure, abridged:
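Bile collected from rats after an oral dose of 150 μmol/kg. Metabolites characterised by β-glucuronidase hydrolysis and LC-TOFMS/MS. M2/M1 ratio followed over 8 h.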

Data set [5] is described as follows: Toxicity in Sprague-Dawley rat assessed as induction of histopathological changes in thymus at 25 to 116 mg/kg, po dosed daily for 4 weeks and measured after additional 4 weeks period in absence of drug. To be noted: in vivo, 672 h. Format: organism-based.
Data set [6] is described as follows: Toxicity in Sprague-Dawley rat assessed as induction of histopathological changes in pancreas at 25 to 116 mg/kg, po dosed daily for 4 weeks and measured after additional 4 weeks period in absence of drug. In kind it is organism-based. Conditions: in vivo, 672 h.
Data set [7] can be described thus: Toxicity in Sprague-Dawley rat assessed as induction of mortality at 200 mg/kg, po dosed once daily for 2 months as 5 days per week schedule. Format: organism-based. To be noted: in vivo, 120 h.
The nature of data set [8]: Toxicity in Sprague-Dawley rat assessed as induction of histopathological changes in bone marrow at 25 to 116 mg/kg, po dosed daily for 4 weeks and measured after additional 4 weeks period in absence of drug. Conditions: in vivo, 672 h. Format: organism-based.
The test system of data set [9] is Mus musculus. Briefly: Toxicity in mouse assessed as reduction in erythrocyte population at 200 mg/kg, po dosed once daily for 2 months as 5 days per week schedule. Conditions: in vivo, 120 h.
Data set [10] concerns Mus musculus. Briefly: Toxicity in mouse assessed as effect on platelet population at 200 mg/kg, po dosed once daily for 2 months as 5 days per week schedule. To be noted: in vivo, 120 h.
Data set [11] can be described thus: Drug metabolism in rat liver microsomes assessed as oxidative metabolism incubated for 1 hr relative to deferiprone. In kind it is ADME, Microsome.
Data set [12] has as its system Mus musculus. The data set is described as follows: Toxicity in mouse assessed as reduction in neutrophils counts at 200 mg/kg, po dosed once daily for 2 months as 5 days per week schedule. To be noted: in vivo, 120 h.
In data set [13] the test system is Mus musculus. Briefly: Toxicity in mouse assessed as reduction in total white cell counts at 200 mg/kg, po dosed once daily for 2 months as 5 days per week schedule. Conditions: in vivo, 120 h.
The subject of data set [14] is Mus musculus. The data set is described as follows: Toxicity in mouse assessed as increase in reticulocyte population at 200 mg/kg, po dosed once daily for 2 months as 5 days per week schedule. Conditions: in vivo, 120 h.
Data set [15] has as its system Mus musculus. Briefly: Toxicity in mouse assessed as reduction in monocytes counts at 200 mg/kg, po dosed once daily for 2 months as 5 days per week schedule. Conditions: in vivo, 120 h.
Data set [16] deals with Mus musculus. The data set is described as follows: Toxicity in mouse assessed as reduction in eosinophils counts at 200 mg/kg, po dosed once daily for 2 months as 5 days per week schedule. To be noted: in vivo, 120 h.
Data set [17] can be described thus: Drug metabolism in rat liver microsomes assessed as glucuronidation incubated for 1 hr relative to deferiprone. Format: ADME, Microsome. The procedure, abridged:
(§2)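 Compound incubated 1 h with rat or human liver microsomes, n = 4, mean ± SD. Glucuronide formed given as percentage of total chelator added. Oxidative metabolism assessed separately.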

Data set [18] in a line: Drug metabolism in human liver microsomes assessed as glucuronidation incubated for 1 hr relative to deferiprone. Format: ADME, Microsome. In short, it runs like this: as §2
Data set [19] has as its system Mus musculus. Briefly: Toxicity in mouse assessed as reduction in lymphocytes counts at 200 mg/kg, po dosed once daily for 2 months as 5 days per week schedule. To be noted: in vivo, 120 h.
Data set [20] can be described thus: Drug metabolism in human liver microsomes assessed as oxidative metabolism incubated for 1 hr relative to deferiprone. Format: ADME, Microsome.

Each structure is given as a SMILES string. Activity calls are given as the source filed them. The rule behind the calls is not given here.

For the compound `Cc1c(O)c(O)cc[n+]1[C@@H](C)CO.[Cl-]`, in the data set with Rattus norvegicus [1], the Activity turned out to be 11.9%.
On the same count and under the same terms, to `CCc1c(O)c(O)cc[n+]1[C@H](C)CO.[Cl-]` belongs 10.5%; to `CCc1c(O)c(O)cc[n+]1[C@H](CO)CC(C)C.[Cl-]`, 10.3%.
Still for that read-out and setting: to `Cc1c(O)c(O)cc[n+]1CCO.[Cl-]` belongs 4%.
Turning to `Cc1c(O)c(O)cc[n+]1[C@H](CO)C(C)C.[Cl-]`, the Activity result in the data set with Rattus norvegicus [2] was “Dose-dependent effect”; in the data set with Rattus norvegicus [1] it was 18.7%.
As to `CCc1c(O)c(O)cc[n+]1[C@@H](CO)Cc1ccccc1.[Cl-]`, the figures for the Activity entry in the data set with Rattus norvegicus [2] and in the data set with Rattus norvegicus [1] were “Dose-dependent effect” and 22.3%, respectively.
As for `CCc1c(O)c(O)cc[n+]1[C@H](CO)Cc1ccccc1.[Cl-]`, the Activity with Rattus norvegicus [1] worked out at 13.1%.
On the same count and under the same terms, with `CCc1c(O)c(O)cc[n+]1CCO.[Cl-]` the figure was 2.4%; with `CCc1c(O)c(O)cc[n+]1[C@H](CO)[C@@H](C)CC.[Cl-]`, 5.5%.
As for `CCc1c(O)c(O)cc[n+]1[C@H](CO)C(C)C.[Cl-]`, the Activity in the data set with Rattus norvegicus [1] is listed as 7.9%.
Same read-out and setting: to `CCc1c(O)c(O)cc[n+]1[C@@H](CO)CC(C)C.[Cl-]` belongs 13.6%; to `Cc1c(O)c(O)cc[n+]1[C@H](C)CO.[Cl-]`, 6.5%; to `CC[C@H](C)[C@@H](CO)[n+]1ccc(O)c(O)c1C.[Cl-]`, 10.8%.
Regarding `CCc1c(O)c(O)cc[n+]1[C@@H](C)CO.[Cl-]`, the Activity with Rattus norvegicus [1] is 16%.
As to `Cc1c(O)c(O)cc[n+]1[C@@H](CO)CC(C)C.[Cl-]`, the Activity in the data set with Rattus norvegicus [1] turned out to be 8.2%.
On the same count and under the same terms, with `Cc1c(O)c(O)cc[n+]1[C@@H](CO)C(C)C.[Cl-]` the figure was 8%.
As to `Cc1c(O[C@@H]2O[C@H](C(=O)O)[C@@H](O)[C@H](O)[C@H]2O)c(=O)ccn1[C@@H](CO)Cc1ccccc1`, the outcome in data set [3] was inactive. For the same compound, the Drug uptake result in data set [4] is given as “Metabolite_Detected”.
With `CCc1c(O)c(O)cc[n+]1[C@@H](CO)C(C)C.[Cl-]`, in the data set on Rattus norvegicus [1], the Activity was 10.6%.
For the compound `Cc1c(O)c(=O)ccn1[C@@H](CO[C@@H]1O[C@H](C(=O)O)[C@@H](O)[C@H](O)[C@H]1O)Cc1ccccc1`, the result in data set [3] was Active. In addition, in [4], the Drug uptake entry was “Metabolite_Detected”.
For the compound `Cc1c(O)c(=O)ccn1C` [DEFERIPRONE], the Activity entry in data set [5] is “Non-Toxic”; in data set [6], “Non-Toxic”; in [7], “Non-Toxic”; in the data set on Rattus norvegicus [1] it was 11.8%; in data set [8], “Non-Toxic”.
On to `Cc1c(O)c(O)cc[n+]1[C@H](CO)CC(C)C.[Cl-]`, for which the Activity in the data set with Rattus norvegicus [1] is 5.8%.
On to `Cc1c(O)c(O)cc[n+]1[C@H](CO)Cc1ccccc1.[Cl-]`, for which the Activity result with Mus musculus [9], in the data set with Mus musculus [10], in the data set with Mus musculus [12], with Mus musculus [13], in the data set on Mus musculus [14] and in the data set with Mus musculus [15] was “Non-Toxic” throughout. Moreover, the Activity result is reported as “Non-Toxic” in the data set on Mus musculus [16], “Non-Toxic” in [7], 12.8% with Rattus norvegicus [1] and “Non-Toxic” in the data set with Mus musculus [19]. Also, the Drug metabolism entry in data set [11], in data set [17], in data set [18] and in data set [20] was “Metabolite_Detected” each time.

For the origin of these results see ChEMBL document CHEMBL4376902, “CN128: A New Orally Active Hydroxypyridinone Iron Chelator” (J Med Chem, 2020).
